Source: ChEMBL document CHEMBL3616436, “Synthesis, cytotoxicity and antimicrobial activity of thiourea derivatives incorporating 3-(trifluoromethyl)phenyl moiety” (Eur J Med Chem, 2015)
pEC50: −log10 of the molar value. Values after ≈ are worked out from the molar mass of the structure shown. Active and inactive are the calls of the source. The calls are words filed in the database; no cut-off is given here.

How the values were obtained:
[1] = Cytotoxicity against human MT4 cells; assay type: cell-based
[2] = test system: Vesicular stomatitis virus; experiment: Antiviral activity against Vesicular stomatitis virus ATCC VR 1540 infected in African green monkey Vero 76 cells assessed as reduction of virus-plaque formation after 2 days by crystal violet staining; assay type: functional, organism-based; conditions: ATCC VR 1540, Vero, 48 h
[3] = test system: Human immunodeficiency virus 1; experiment: Antiviral activity against HIV1 3B infected in human MT4 cells assessed as protection against virus-induced cytopathogenicity by MTT assay; assay type: functional, organism-based; conditions: Human immunodeficiency virus 1, 3B
[4] = Cytotoxicity against bovine MDBK cells assessed as cell viability after 48 to 96 hrs by MTT assay; assay type: cell-based, Bos taurus; conditions: cattle
[5] = Antiviral activity against Bovine viral diarrhea virus 1-NADL ATCC VR-534 infected in MDBK cells assessed as protection against virus-induced cytopathogenicity after 3 to 4 days by MTT assay; assay type: functional, cell-based; conditions: Bovine viral diarrhea virus isolates and strains, ATCC VR-534, MDBK
Procedure, shortened: (§1)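 Cells seeded in 96-well plates (BHK 5x10^4, MDBK 3x10^4 cells/well), grown overnight to confluence, infected at m.o.i. 0.01 (BHK for Reo-1, MDBK for BVDV); serial compound dilutions in maintenance medium with 0.5% inactivated FBS added after 1 h; viability by MTT after 3–4 days at 37°C; EC50 for 50% protection by linear regression.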

[6] = Cytotoxicity against BHK cells assessed as cell viability after 48 to 96 hrs by MTT assay; assay type: cell-based, Mesocricetus auratus; conditions: hamster
[7] = test system: Yellow fever virus; experiment: Antiviral activity against Yellow fever virus 17D infected in BHK cells assessed as protection against virus-induced cytopathogenicity after 3 to 4 days by MTT assay; assay type: functional, cell-based
[8] = test system: Mammalian orthoreovirus 1; experiment: Antiviral activity against Reovirus type-1 ATCC VR-214 infected in BHK cells assessed as protection against virus-induced cytopathogenicity after 3 to 4 days by MTT assay; assay type: functional, cell-based; conditions: Mammalian orthoreovirus 1, ATCC VR-214, BHK; procedure, shortened: as §1
[9] = Cytotoxicity against African green monkey Vero 76 cells assessed as cell viability after 48 to 96 hrs by crystal violet staining; assay type: cell-based; conditions: chlorocebus sabaeus
[10] = test system: Coxsackievirus B5; experiment: Antiviral activity against Human coxsackievirus B5 ATCC VR-29 infected in African green monkey Vero 76 cells assessed as reduction of virus-plaque formation after 3 days by crystal violet staining; assay type: functional, organism-based; conditions: Enterovirus B, ATCC VR-29, Vero, 72 h
Procedure, shortened: (§2)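 Plaque reduction: Vero-76 at 2x10^5 cells/well grown to confluent monolayers, infected 2 h at 50–100 PFU/well; after removing unadsorbed virus, overlay of D-MEM, 1% inactivated FBS, 0.75% methylcellulose with or without serial compound dilutions; 3 days at 37°C, fixed and stained with crystal violet in 50% ethanol, plaques counted; EC50 by linear regression.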

[11] = test system: Poliovirus 1; experiment: Antiviral activity against Poliovirus type 1 ATCC VR-1562 infected in African green monkey Vero 76 cells assessed as reduction of virus-plaque formation after 2 days by crystal violet staining; assay type: functional, organism-based; conditions: Enterovirus C, ATCC VR-1562, Vero, 48 h
[12] = test system: Vaccinia virus; experiment: Antiviral activity against Human Vaccinia virus ATCC VR-1549 infected in African green monkey Vero 76 cells assessed as reduction of virus-plaque formation after 3 days by crystal violet staining; assay type: functional, organism-based; conditions: Orthopoxvirus vaccinia, ATCC VR-1549, Vero, 72 h
[13] = test system: Human alphaherpesvirus 1; experiment: Antiviral activity against Human herpesvirus 1 KOS ATCC VR-1493 infected in African green monkey Vero 76 cells assessed as reduction of virus-plaque formation after 3 days by crystal violet staining; assay type: functional, organism-based; conditions: Human alphaherpesvirus 1, KOS ATCC VR1493, Vero, 72 h; procedure, shortened: as §2
[14] = test system: Staphylococcus aureus; experiment: Antimicrobial activity against Staphylococcus aureus NCTC 4163 at 400 ug after 18 hrs by disc-diffusion method; assay type: functional; conditions: NCTC 4163, 18 h, read-out: IZ
Procedure, shortened: (§3)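 Disc diffusion on Mueller-Hinton II agar per CLSI; 9 mm paper discs loaded with 400 µg compound from DMSO solution, dried, placed on agar; growth inhibition zone diameter read after 18 h at 35°C.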

[15] = test system: Staphylococcus aureus; experiment: Antimicrobial activity against Staphylococcus aureus ATCC 25923 at 400 ug after 18 hrs by disc-diffusion method; assay type: functional; conditions: ATCC 25923, 18 h, read-out: IZ; procedure, shortened: as §3
[16] = test system: Staphylococcus aureus; experiment: Antimicrobial activity against Staphylococcus aureus ATCC 6538 at 400 ug after 18 hrs by disc-diffusion method; assay type: functional; conditions: ATCC 6538, 18 h, read-out: IZ; procedure, shortened: as §3
[17] = test system: Staphylococcus aureus; experiment: Antimicrobial activity against Staphylococcus aureus ATCC 29213 at 400 ug after 18 hrs by disc-diffusion method; assay type: functional; conditions: ATCC 29213, 18 h, read-out: IZ; procedure, shortened: as §3
[18] = test system: Staphylococcus epidermidis; experiment: Antimicrobial activity against Staphylococcus epidermidis ATCC 12228 at 400 ug after 18 hrs by disc-diffusion method; assay type: functional; conditions: ATCC 12228, 18 h, read-out: IZ; procedure, shortened: as §3
[19] = test system: Staphylococcus epidermidis; experiment: Antimicrobial activity against Staphylococcus epidermidis ATCC 35984 at 400 ug after 18 hrs by disc-diffusion method; assay type: functional; conditions: ATCC 35984, 18 h, read-out: IZ; procedure, shortened: as §3
[20] = test system: Bacillus subtilis; experiment: Antimicrobial activity against Bacillus subtilis ATCC 6633 at 400 ug after 18 hrs by disc-diffusion method; assay type: functional; conditions: ATCC 6633, 18 h, read-out: IZ; procedure, shortened: as §3
[21] = test system: Bacillus cereus; experiment: Antimicrobial activity against Bacillus cereus ATCC 11778 at 400 ug after 18 hrs by disc-diffusion method; assay type: functional; conditions: ATCC 11778, 18 h, read-out: IZ; procedure, shortened: as §3
[22] = test system: Enterococcus hirae; experiment: Antimicrobial activity against Enterococcus hirae ATCC 10541 at 400 ug after 18 hrs by disc-diffusion method; assay type: functional; procedure, shortened: as §3
[23] = test system: Enterococcus faecalis; experiment: Antimicrobial activity against Enterococcus faecalis ATCC 29212 at 400 ug after 18 hrs by disc-diffusion method; assay type: functional; conditions: for zone of inhibition at 400 µg/disc: ATCC 29212, 18 h, read-out: IZ; procedure, shortened: as §3
[24] = test system: Micrococcus luteus; experiment: Antimicrobial activity against Micrococcus luteus ATCC 10240 at 400 ug after 18 hrs by disc-diffusion method; assay type: functional; conditions: ATCC 10240, 18 h, read-out: IZ; procedure, shortened: as §3
[25] = test system: Micrococcus luteus; experiment: Antimicrobial activity against Micrococcus luteus ATCC 9341 at 400 ug after 18 hrs by disc-diffusion method; assay type: functional; conditions: ATCC 9341, 18 h, read-out: IZ; procedure, shortened: as §3
[26] = test system: Proteus vulgaris; experiment: Antimicrobial activity against Proteus vulgaris NCTC 4635 at 400 ug after 18 hrs by disc-diffusion method; assay type: functional; procedure, shortened: as §3
[27] = test system: Staphylococcus aureus; experiment: Antimicrobial activity against Staphylococcus aureus NCTC 4163 after 18 hrs by twofold serial microdilution method; assay type: functional; conditions: NCTC 4163, 18 h
[28] = test system: Staphylococcus aureus; experiment: Antimicrobial activity against Staphylococcus aureus ATCC 25923 after 18 hrs by twofold serial microdilution method; assay type: functional; conditions: ATCC 25923, 18 h
[29] = test system: Staphylococcus aureus; experiment: Antimicrobial activity against Staphylococcus aureus ATCC 6538 after 18 hrs by twofold serial microdilution method; assay type: functional; conditions: ATCC 6538, 18 h
[30] = test system: Staphylococcus aureus; experiment: Antimicrobial activity against Staphylococcus aureus ATCC 29213 after 18 hrs by twofold serial microdilution method; assay type: functional; conditions: ATCC 29213, 18 h
[31] = test system: Staphylococcus epidermidis; experiment: Antimicrobial activity against Staphylococcus epidermidis ATCC 12228 after 18 hrs by twofold serial microdilution method; assay type: functional; conditions: ATCC 12228, 18 h
[32] = test system: Staphylococcus epidermidis; experiment: Antimicrobial activity against Staphylococcus epidermidis ATCC 35984 after 18 hrs by twofold serial microdilution method; assay type: functional; conditions: ATCC 35984, 18 h
[33] = test system: Mycobacterium tuberculosis; experiment: Antimycobacterial activity against Mycobacterium tuberculosis H37Rv ATCC 25618; assay type: functional
Procedure, shortened: (§4)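 Classical test-tube successive-dilution method in Youmans' modification of Proskauer and Beck liquid medium with 10% bovine serum. Inoculum came from 14-day cultures. DMSO stock was 10 mg/mL, diluted geometrically in medium. Tubes were incubated at 37 °C. Concentrations tested were 3.1, 6.2, 12.5, 25, 50 and 100 µg/ml. MIC is the minimum concentration inhibiting growth relative to compound-free tubes.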

[34] = test system: Mycobacterium tuberculosis; experiment: Antimycobacterial activity against drug-sensitive Mycobacterium tuberculosis Spec. 192; assay type: functional; procedure, shortened: as §4

Compound	CC50 [1]	pEC50 [2]	pEC50 [3]	CC50 [4]	pEC50 [5]	CC50 [6]	pEC50 [7]	pEC50 [8]	CC50 [9]	pEC50 [10]	pEC50 [11]	pEC50 [12]	pEC50 [13]	zone of inhibition at 400 µg/disc [14]	zone of inhibition at 400 µg/disc [15]	zone of inhibition at 400 µg/disc [16]	zone of inhibition at 400 µg/disc [17]	zone of inhibition at 400 µg/disc [18]	zone of inhibition at 400 µg/disc [19]	zone of inhibition at 400 µg/disc [20]	other results
O=C(NC(=S)Nc1cccc(C(F)(F)F)c1)c1ccccc1	> 100 µM	< 4.00	< 4.00	> 100 µM	< 4.00	> 100 µM	< 4.00	< 4.00	> 100 µM	< 4.00	< 4.00	< 4.00	< 4.00	17 mm	17 mm	17 mm	17 mm	17 mm	16 mm	17 mm	zone of inhibition at 400 µg/disc [21]: 14 mm; inhibition zone (IZ) [22]: inactive; zone of inhibition at 400 µg/disc [23]: 12 mm; zone of inhibition at 400 µg/disc [24]: 19 mm; zone of inhibition at 400 µg/disc [25]: 17 mm; inhibition zone (IZ) [26]: inactive; MIC [27]: 32 µg/mL (≈ 98.7 µM); MIC [28]: 32 µg/mL (≈ 98.7 µM); MIC [29]: 32 µg/mL (≈ 98.7 µM); MIC [30]: 32 µg/mL (≈ 98.7 µM); MIC [31]: 64 µg/mL (≈ 197 µM); MIC [32]: 64 µg/mL (≈ 197 µM); MIC [33]: > 100 µg/mL; MIC [34]: > 100 µg/mL
C=C(C)CNC(=S)Nc1cccc(C(F)(F)F)c1	43 µM	< 4.00	< 4.37	> 100 µM	< 4.00	> 100 µM	< 4.00	< 4.00	> 100 µM	< 4.00	< 4.00	< 4.00	< 4.00	20 mm	18 mm	18 mm	17 mm	17 mm	13 mm	16 mm	zone of inhibition at 400 µg/disc [21]: 16 mm; inhibition zone (IZ) [22]: inactive; inhibition zone (IZ) [23]: inactive; zone of inhibition at 400 µg/disc [24]: 16 mm; zone of inhibition at 400 µg/disc [25]: 20 mm; inhibition zone (IZ) [26]: inactive; MIC [27]: 64 µg/mL (≈ 233 µM); MIC [28]: 64 µg/mL (≈ 233 µM); MIC [29]: 64 µg/mL (≈ 233 µM); MIC [30]: 64 µg/mL (≈ 233 µM); MIC [31]: 64 µg/mL (≈ 233 µM); MIC [32]: 64 µg/mL (≈ 233 µM); MIC [33]: > 100 µg/mL; MIC [34]: 100 µg/mL (≈ 365 µM)
FC(F)(F)c1cccc(NC(=S)Nc2ccccc2)c1	39 µM	< 4.41	< 4.41	49 µM	< 4.31	41 µM	< 4.39	< 4.39	39 µM	< 4.41	< 4.41	< 4.41	< 4.41	24 mm	23 mm	21 mm	23 mm	23 mm	23 mm	21 mm	zone of inhibition at 400 µg/disc [21]: 22 mm; zone of inhibition at 400 µg/disc ([22]; ATCC 10541, 18 h, read-out: IZ): 25 mm; zone of inhibition at 400 µg/disc [23]: 15 mm; zone of inhibition at 400 µg/disc [24]: 22 mm; zone of inhibition at 400 µg/disc [25]: 24 mm; zone of inhibition at 400 µg/disc ([26]; NCTC 4635, 18 h, read-out: IZ): 11 mm; MIC [27]: 16 µg/mL (≈ 54 µM); MIC [28]: 16 µg/mL (≈ 54 µM); MIC [29]: 16 µg/mL (≈ 54 µM); MIC [30]: 16 µg/mL (≈ 54 µM); MIC [31]: 32 µg/mL (≈ 108 µM); MIC [32]: 16 µg/mL (≈ 54 µM); MIC [33]: 50 µg/mL (≈ 169 µM); MIC [34]: 50 µg/mL (≈ 169 µM)
